Assay results taken from article PMC4332549 (ChemMedChem, 2012).
Square brackets hold non-standard residues; d marks the D form. Peptide text beside a SMILES is read from it. * marks the point of attachment. Palmitoyl = CCCCCCCCCCCCCCCC(=O)*; Ahp = NCCCCCCC(=O)O; Ahx = NCCCCCC(=O)O; Sar = CNCC(=O)O

Legend:
[1] = biological target: T1, hGAL1 (human galanin receptor GalR1) (Homo sapiens, UniProt P47211); experiment: Competitive binding assay, Eu-labeled galanin, time-resolved fluorescence
T1 sequence (P47211 1-349): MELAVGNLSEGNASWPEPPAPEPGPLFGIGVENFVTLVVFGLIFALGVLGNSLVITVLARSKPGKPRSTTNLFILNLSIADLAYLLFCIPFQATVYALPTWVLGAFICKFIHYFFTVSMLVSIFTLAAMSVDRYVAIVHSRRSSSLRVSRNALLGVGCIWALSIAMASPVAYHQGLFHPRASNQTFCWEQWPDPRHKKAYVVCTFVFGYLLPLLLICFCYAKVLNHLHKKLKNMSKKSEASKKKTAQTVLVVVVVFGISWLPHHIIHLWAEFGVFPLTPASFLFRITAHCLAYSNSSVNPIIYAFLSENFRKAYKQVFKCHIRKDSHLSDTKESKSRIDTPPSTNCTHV

Rat serum stability = assay type: in vitro ADME
In short: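 Male Sprague-Dawley rat trunk-blood serum, kept at −80 °C and used within 3 months. 10 μg peptide in 1 mL pre-warmed 25% serum in 0.1 M Tris-HCl pH 7.5 at 37 °C. Sampled at 0, 30 min, 1, 2, 4 and 8 h, quenched with TCA/isopropanol at −20 °C for 20 min, then centrifuged. Intact peptide measured by reverse-phase HPLC; t1/2 fitted from ≥3 independent time-courses.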

[2] = octanol-water log D, shake-flask / HPLC; cited from earlier work
[3] = biological target: T2, hGAL2 (human galanin receptor GalR2) (Homo sapiens, UniProt O43603); experiment: Competitive binding assay, Eu-labeled galanin, time-resolved fluorescence
T2 sequence (O43603 1-387): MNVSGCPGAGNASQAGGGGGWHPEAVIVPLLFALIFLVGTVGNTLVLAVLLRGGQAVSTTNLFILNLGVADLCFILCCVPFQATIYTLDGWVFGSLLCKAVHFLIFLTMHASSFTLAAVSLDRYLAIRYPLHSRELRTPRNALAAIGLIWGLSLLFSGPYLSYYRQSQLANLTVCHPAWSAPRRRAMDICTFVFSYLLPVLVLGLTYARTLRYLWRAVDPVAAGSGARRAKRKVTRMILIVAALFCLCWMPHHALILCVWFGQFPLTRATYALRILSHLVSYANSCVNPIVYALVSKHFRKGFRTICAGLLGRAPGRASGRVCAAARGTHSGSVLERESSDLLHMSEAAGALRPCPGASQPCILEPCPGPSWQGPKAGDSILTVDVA

CCCCCCCCCCCCCCCC(=O)NCCCC[C@H](NC(=O)[C@H](CCCCN)NC(=O)[C@H](CCCCN)NC(=O)CCCCCNC(=O)[C@H](Cc1ccc(O)cc1)NC(=O)CNC(=O)[C@H](C)NC(=O)[C@H](CO)NC(=O)[C@H](CC(N)=O)NC(=O)[C@H](CC(C)C)NC(=O)[C@@H](NC(=O)[C@H](Cc1c[nH]c2ccccc12)NC(=O)CNC)[C@@H](C)O)C(=O)N[C@@H](CCCCN)C(N)=O [L-Gal(6-Ahx)-B2] (H-[Sar]WTLNSAGY[Ahx]KKK(Palmitoyl)K-NH2)
Ki [1]: 1.17 ± 0.3 µM

CCCCCCCCCCCCCCCC(=O)NCCCC[C@H](NC(=O)[C@@H](CCCCN)NC(=O)[C@@H](CCCCN)NC(=O)CCCCCCNC(=O)[C@H](Cc1ccc(O)cc1)NC(=O)CNC(=O)[C@H](C)NC(=O)[C@H](CO)NC(=O)[C@H](CC(N)=O)NC(=O)[C@H](CC(C)C)NC(=O)[C@@H](NC(=O)[C@H](Cc1c[nH]c2ccccc12)NC(=O)CNC)[C@@H](C)O)C(=O)N[C@H](CCCCN)C(N)=O [D-Gal(7-Ahp)-B2] (H-[Sar]WTLNSAGY[Ahp][dK][dK]K(Palmitoyl)[dK]-NH2)
half-life at 10 µg/mL (Rat serum stability; male, Sprague-Dawley, rat, 25% rat serum, pH 7.5): > 10 h

CCCCCCCCCCCCCCCC(=O)NCCCC[C@H](NC(=O)[C@H](CCCCN)NC(=O)[C@H](CCCCN)NC(=O)[C@@H]1CCCN1C(=O)CNC(=O)[C@H](CC(C)C)NC(=O)[C@H](CC(C)C)NC(=O)[C@H](Cc1ccc(O)cc1)NC(=O)CNC(=O)[C@H](C)NC(=O)[C@H](CO)NC(=O)[C@H](CC(N)=O)NC(=O)[C@H](CC(C)C)NC(=O)[C@@H](NC(=O)[C@H](Cc1c[nH]c2ccccc12)NC(=O)CNC)[C@@H](C)O)C(=O)N[C@@H](CCCCN)C(N)=O [Gal-B2]
increase of t1/2 compared to Gal(1-16) (Rat serum stability; rat serum): 80 fold
log D [2]: 1.24

CCCCCCCCCCCCCCCC(=O)NCCCC[C@H](NC(=O)[C@@H](CCCCN)NC(=O)[C@@H](CCCCN)NC(=O)[C@H](Cc1ccc(O)cc1)NC(=O)CNC(=O)[C@H](C)NC(=O)[C@H](CO)NC(=O)[C@H](CC(N)=O)NC(=O)[C@H](CC(C)C)NC(=O)[C@@H](NC(=O)[C@H](Cc1c[nH]c2ccccc12)NC(=O)CNC)[C@@H](C)O)C(=O)N[C@H](CCCCN)C(N)=O [D-[des-LLGP]Gal-B2] (H-[Sar]WTLNSAGY[dK][dK]K(Palmitoyl)[dK]-NH2)
Ki [1]: ≥ 30 µM

CCCCCCCCCCCCCCCC(=O)NCCCC[C@H](NC(=O)[C@H](CCCCN)NC(=O)[C@H](CCCCN)NC(=O)[C@H](Cc1ccc(O)cc1)NC(=O)CNC(=O)[C@H](C)NC(=O)[C@H](CO)NC(=O)[C@H](CC(N)=O)NC(=O)[C@H](CC(C)C)NC(=O)[C@@H](NC(=O)[C@H](Cc1c[nH]c2ccccc12)NC(=O)CNC)[C@@H](C)O)C(=O)N[C@@H](CCCCN)C(N)=O [[des-LLGP]Gal-B2] (H-[Sar]WTLNSAGYKKK(Palmitoyl)K-NH2)
Ki [1]: ≥ 30 µM
Ki [3]: 27.4 µM
